From ChEMBL document CHEMBL3576849, “De Novo Conception of Small Molecule Modulators Based on Endogenous Peptide Ligands: Pyrrolodiazepin-2-one γ-Turn Mimics That Differentially Modulate Urotensin II Receptor-Mediated Vasoconstriction ex Vivo” (J Med Chem, 2015)
Calls of active or inactive are those of the source. The rule behind the calls is not given here.

Columns and labels:
[1] = biological target: T1, Urotensin-2 receptor (Homo sapiens) (UniProt Q9UKP6); experiment: Effect on [125I]-human urotensin-2 binding to human urotensin-2 receptor expressed in CHO cells at 100 uM after 90 mins by gamma counting analysis relative to control; format: cell-based
T1 sequence (whole entry): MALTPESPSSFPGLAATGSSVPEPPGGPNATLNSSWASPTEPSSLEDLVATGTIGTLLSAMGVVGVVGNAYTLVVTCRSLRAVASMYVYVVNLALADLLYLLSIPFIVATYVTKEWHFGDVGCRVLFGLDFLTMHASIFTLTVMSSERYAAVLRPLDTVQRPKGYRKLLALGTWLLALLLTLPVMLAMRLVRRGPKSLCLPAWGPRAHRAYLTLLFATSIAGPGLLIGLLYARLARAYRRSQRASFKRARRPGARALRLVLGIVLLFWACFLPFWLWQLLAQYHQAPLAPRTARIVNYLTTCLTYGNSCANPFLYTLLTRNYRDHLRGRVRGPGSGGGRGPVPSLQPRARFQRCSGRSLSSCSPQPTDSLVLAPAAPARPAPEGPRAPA
In short: (§1)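 Whole CHO cells stably expressing human UT, plated at 150,000 cells/well, incubated with test compound (100 µM) and 0.2 nM 125I-hUII for 90 min at room temperature. Cells were washed and lysed, and bound radioactivity was gamma-counted. Results are % of specific binding without competitor. Non-specific binding was defined with 10 µM hUII. At least triplicate; mean ± S.E.M.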

[2] = biological target: T2, Urotensin-2 receptor (Rattus norvegicus) (UniProt P49684); experiment: Agonist activity at urotensin-2 receptor in Sprague-Dawley rat thoracic aortic ring assessed as induction of aortic ring contraction at 10 to 100 uM
T2 sequence (whole entry): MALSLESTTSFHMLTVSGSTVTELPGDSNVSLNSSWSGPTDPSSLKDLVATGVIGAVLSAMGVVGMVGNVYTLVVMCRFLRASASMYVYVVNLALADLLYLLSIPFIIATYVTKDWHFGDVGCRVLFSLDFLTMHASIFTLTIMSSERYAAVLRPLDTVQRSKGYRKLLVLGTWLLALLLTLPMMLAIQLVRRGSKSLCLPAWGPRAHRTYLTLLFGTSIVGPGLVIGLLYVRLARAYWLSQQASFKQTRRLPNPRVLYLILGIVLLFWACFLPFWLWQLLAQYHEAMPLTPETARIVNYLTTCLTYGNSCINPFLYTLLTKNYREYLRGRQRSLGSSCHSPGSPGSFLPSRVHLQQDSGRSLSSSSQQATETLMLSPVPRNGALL
In short: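 Thoracic aortic rings from adult male Sprague-Dawley rats (250–300 g, killed by CO2 asphyxiation); analog added alone to the organ chamber at 10 or 100 µM to test for contraction. 40 mM KCl contractions served as control at start and end. Run at least in triplicate.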

[3] = biological target: T2, Urotensin-2 receptor (Rattus norvegicus); experiment: Modulation of urotensin-2 receptor in Sprague-Dawley rat thoracic aortic ring assessed as human urotensin-2 Emax for induction of aortic ring contraction at 15 uM preincubated for 15 mins followed by human urotensin-2 addition (reference value: 116 +/- 3%)
In short: (§2)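 Thoracic aortic rings from adult male Sprague-Dawley rats (250–300 g, killed by CO2). Rings were exposed to test compound for 15 min, then cumulative hUII concentration-response curves were run (10-10–3.10-6 M). Contraction is expressed as % of the 40 mM KCl response, with KCl given at the start and end. EC50/pEC50/Emax come from a variable-slope sigmoidal fit. At least triplicate.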

[4] = biological target: T2, Urotensin-2 receptor (Rattus norvegicus); experiment: Modulation of urotensin-2 receptor in Sprague-Dawley rat thoracic aortic ring assessed as urotensin-2 related peptide Emax for induction of aortic ring contraction at 15 uM preincubated for 15 mins followed by urotensin-2 related peptide addition (reference value: 132 +/- 4%)
[5] = biological target: T1, Urotensin-2 receptor (Homo sapiens); experiment: Displacement of [125I]-human urotensin-2 from human urotensin-2 receptor expressed in CHO cells at 100 uM after 90 mins by gamma counting analysis relative to control; format: cell-based
In short: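 Incubated 90 min at room temperature with 100 µM compound plus 0.2 nM 125I-hUII (chloramine-T labelled). Cells washed and lysed, bound radioactivity gamma-counted. Reported as % of specific binding without competitor; nonspecific binding defined with 10 µM hUII. At least triplicate.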

[6] = biological target: T2, Urotensin-2 receptor (Rattus norvegicus); experiment: Modulation of urotensin-2 receptor in Sprague-Dawley rat thoracic aortic ring assessed as human urotensin-2 Emax for induction of aortic ring contraction at 10 uM preincubated for 15 mins followed by human urotensin-2 addition (reference value: 116 +/- 3%); in short: as §2
[7] = biological target: T2, Urotensin-2 receptor (Rattus norvegicus); experiment: Modulation of urotensin-2 receptor in Sprague-Dawley rat thoracic aortic ring assessed as urotensin-2 related peptide Emax for induction of aortic ring contraction at 10 uM preincubated for 15 mins followed by urotensin-2 related peptide addition (reference value: 132 +/- 4%)
[8] = biological target: T2, Urotensin-2 receptor (Rattus norvegicus); experiment: Modulation of urotensin-2 receptor in Sprague-Dawley rat thoracic aortic ring assessed as human urotensin-2 Emax for induction of aortic ring contraction at 11 uM preincubated for 15 mins followed by human urotensin-2 addition (reference value: 116 +/- 3%)
[9] = biological target: T2, Urotensin-2 receptor (Rattus norvegicus); experiment: Modulation of urotensin-2 receptor in Sprague-Dawley rat thoracic aortic ring assessed as urotensin-2 related peptide Emax for induction of aortic ring contraction at 11 uM preincubated for 15 mins followed by urotensin-2 related peptide addition (reference value: 132 +/- 4%)
[10] = biological target: T2, Urotensin-2 receptor (Rattus norvegicus); experiment: Modulation of urotensin-2 receptor in Sprague-Dawley rat thoracic aortic ring assessed as human urotensin-2 Emax for induction of aortic ring contraction at 8 uM preincubated for 15 mins followed by human urotensin-2 addition (reference value: 116 +/- 3%); in short: as §2
[11] = biological target: T2, Urotensin-2 receptor (Rattus norvegicus); experiment: Modulation of urotensin-2 receptor in Sprague-Dawley rat thoracic aortic ring assessed as urotensin-2 related peptide Emax for induction of aortic ring contraction at 8 uM preincubated for 15 mins followed by urotensin-2 related peptide addition (reference value: 132 +/- 4%)
[12] = biological target: T2, Urotensin-2 receptor (Rattus norvegicus); experiment: Modulation of urotensin-2 receptor in Sprague-Dawley rat thoracic aortic ring assessed as human urotensin-2 Emax for induction of aortic ring contraction at 14 uM preincubated for 15 mins followed by human urotensin-2 addition (reference value: 116 +/- 3%)
[13] = biological target: T2, Urotensin-2 receptor (Rattus norvegicus); experiment: Modulation of urotensin-2 receptor in Sprague-Dawley rat thoracic aortic ring assessed as urotensin-2 related peptide Emax for induction of aortic ring contraction at 14 uM preincubated for 15 mins followed by urotensin-2 related peptide addition (reference value: 132 +/- 4%)
[14] = biological target: T1, Urotensin-2 receptor (Homo sapiens); experiment: Induction of [125I]-human urotensin-2 binding to human urotensin-2 receptor expressed in CHO cells at 100 uM after 90 mins by gamma counting analysis relative to control; format: cell-based; in short: as §1
[15] = biological target: T2, Urotensin-2 receptor (Rattus norvegicus); experiment: Modulation of urotensin-2 receptor in Sprague-Dawley rat thoracic aortic ring assessed as human urotensin-2 Emax for induction of aortic ring contraction at 4 uM preincubated for 15 mins followed by human urotensin-2 addition (reference value: 116 +/- 3%)
[16] = biological target: T2, Urotensin-2 receptor (Rattus norvegicus); experiment: Modulation of urotensin-2 receptor in Sprague-Dawley rat thoracic aortic ring assessed as human urotensin-2 Emax for induction of aortic ring contraction at 1 uM preincubated for 15 mins followed by human urotensin-2 addition (reference value: 116 +/- 3%)
[17] = biological target: T2, Urotensin-2 receptor (Rattus norvegicus); experiment: Modulation of urotensin-2 receptor in Sprague-Dawley rat thoracic aortic ring assessed as reduction of human urotensin-2-induced aortic ring contraction preincubated for 15 mins followed by human urotensin-2 addition
[18] = biological target: T2, Urotensin-2 receptor (Rattus norvegicus); experiment: Noncompetitive antagonist activity at urotensin-2 receptor in Sprague-Dawley rat thoracic aortic ring assessed as reduction in human urotensin-2-induced response at 4 uM by double reciprocal plot analysis
Rattus norvegicus = species on record: Rattus norvegicus; experiment: Modulation of […] in Sprague-Dawley rat thoracic aortic ring assessed as change in human endothelin-1-induced aortic ring contraction at 1.4 x 10^-5 M

| Compound | Activity [1] | Activity [2] | inhibition [5] | Emax [6] | Emax [7] | also measured |
| --- | --- | --- | --- | --- | --- | --- |
| NCCCC[C@@H]1N=C(c2ccc(-c3ccccc3)cc2)c2[nH]c(C(=O)O)cc2N(CCc2ccc(O)cc2)C1=O | inactive | inactive |  |  |  | Emax [3]: 128%; Emax [4]: 110% |
| NCCC[C@@H]1N[C@@H](c2cccc3ccccc23)c2[nH]c(C(=O)O)cc2N(CCc2ccc(O)cc2)C1=O |  | inactive | 25% | 148% | 238% |  |
| NCCC[C@@H]1N[C@H](c2ccc(-c3ccccc3)cc2)c2[nH]c(C(=O)O)cc2N(CCc2ccc(O)cc2)C1=O | inactive | inactive |  |  |  | Emax [8]: 162%; Emax [9]: 139% |
| NCCC[C@@H]1N=C(c2ccc3ccccc3c2)c2[nH]c(C(=O)O)cc2N(CCc2ccc(O)cc2)C1=O | inactive | inactive |  | 70% | 142% |  |
| NCCC[C@@H]1N[C@H](c2cccc3ccccc23)c2[nH]c(C(=O)O)cc2N(CCc2ccc(O)cc2)C1=O |  | inactive | 25% | 139% | 210% |  |
| NCCCC[C@@H]1N=C(c2ccc3ccccc3c2)c2[nH]c(C(=O)O)cc2N(CCc2ccc(O)cc2)C1=O | inactive | inactive |  | 80% | 51% |  |
| NCCC[C@@H]1N=C(c2cccc3ccccc23)c2[nH]c(C(=O)O)cc2N(CCc2ccc(O)cc2)C1=O | inactive | inactive |  | 74% | 46% |  |
| NCCCC[C@@H]1N=C(c2cccc3ccccc23)c2[nH]c(C(=O)O)cc2N(CCc2ccc(O)cc2)C1=O | inactive | inactive |  |  |  | Emax [10]: 123%; Emax [11]: 60% |
| NCCCC[C@@H]1N[C@H](c2ccc3ccccc3c2)c2[nH]c(C(=O)O)cc2N(CCc2ccc(O)cc2)C1=O |  | inactive | 25% | 175% | 217% |  |
| NCCCC[C@@H]1N[C@@H](c2ccc(-c3ccccc3)cc2)c2[nH]c(C(=O)O)cc2N(CCc2ccc(O)cc2)C1=O | inactive | inactive |  |  |  | Emax [12]: 121%; Emax [13]: 113% |
| NCCC[C@@H]1N=C(c2ccc(-c3ccccc3)cc2)c2[nH]c(C(=O)O)cc2N(CCc2ccc(O)cc2)C1=O |  | inactive |  | 97% | 93% | Activity [14]: 117% |
| NCCCC[C@@H]1N[C@@H](c2ccc3ccccc3c2)c2[nH]c(C(=O)O)cc2N(CCc2ccc(O)cc2)C1=O |  | inactive | 25% | 194% | 107% |  |
| NCCCC[C@@H]1N[C@H](c2ccc(-c3ccccc3)cc2)c2[nH]c(C(=O)O)cc2N(CCc2ccc(O)cc2)C1=O |  | inactive | 25% |  |  | Emax [12]: 0%; Emax [15]: 63%; Emax [16]: 92%; Activity [17]: Dose-dependent effect; Emax [13]: 185%; Kb [18]: 2.9 µM; pKb [18]: 5.54; Activity (Rattus norvegicus): inactive |
